# According to ChEMBL document CHEMBL3046951, “Volatile constituents from the leaves of Callicarpa japonica Thunb. and their antibacterial activities” (2004):
# Legend:
# Type in all cases: functional
# [1] = test system: Bacillus cereus; assay: Antimicrobial activity against Bacillus cereus ATCC 11778 assessed as growth inhibition rate at 0.34 mg/l after 72 hr by spectrophotometry; settings: ATCC 11778, 72 h, read-out: GI
# In short: (§1)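 Pure volatile compounds (purity >95%; one at 90%) were tested against B. cereus ATCC 11778. The strain was grown at 30 °C in nutrient broth for 24 h, then subcultured for 18 h. Optical density was read in a Bioscreen C every 24 h for 72 h, with 10% Tween 80 as the control.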
# [2] = test system: Bacillus cereus; assay: Antimicrobial activity against Bacillus cereus ATCC 11778 assessed as growth inhibition rate at 0.068 mg/l after 72 hr by spectrophotometry; settings: ATCC 11778, 72 h, read-out: GI; in short: as §1
# [3] = test system: Bacillus cereus; assay: Antimicrobial activity against Bacillus cereus ATCC 11778 assessed as growth inhibition rate at 0.017 mg/l after 72 hr by spectrophotometry; settings: ATCC 11778, 72 h, read-out: GI; in short: as §1
# [4] = test system: Bacillus cereus; assay: Antimicrobial activity against Bacillus cereus ATCC 11778 assessed as growth inhibition rate at 6.8 mg/l after 72 hr by spectrophotometry; settings: ATCC 11778, 72 h, read-out: GI; in short: as §1
# [5] = test system: Bacillus cereus; assay: Antimicrobial activity against Bacillus cereus ATCC 11778 assessed as growth inhibition rate at 0.68 mg/l after 72 hr by spectrophotometry; settings: ATCC 11778, 72 h, read-out: GI; in short: as §1
# [6] = test system: Salmonella typhimurium; assay: Antimicrobial activity against Salmonella enterica subsp. enterica serovar Typhimurium ATCC 14028 assessed as growth inhibition rate at 0.34 mg/l after 72 hr by spectrophotometry; settings: ATCC 14028, 72 h, read-out: GI
# In short: (§2)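 Salmonella Typhimurium ATCC 14028 grown in nutrient broth at 30 °C, precultured 24 h, then subcultured 1:100 for 18 h before testing. Single volatile compounds (>95% pure) were added. OD was read every 24 h over 72 h in a Bioscreen C, with 10% Tween 80 as the comparison control.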
# [7] = test system: Salmonella typhimurium; assay: Antimicrobial activity against Salmonella enterica subsp. enterica serovar Typhimurium ATCC 14028 assessed as growth inhibition rate at 0.068 mg/l after 72 hr by spectrophotometry; settings: ATCC 14028, 72 h, read-out: GI; in short: as §2
# [8] = test system: Salmonella typhimurium; assay: Antimicrobial activity against Salmonella enterica subsp. enterica serovar Typhimurium ATCC 14028 assessed as growth inhibition rate at 0.017 mg/l after 72 hr by spectrophotometry; settings: ATCC 14028, 72 h, read-out: GI; in short: as §2
# [9] = test system: Salmonella typhimurium; assay: Antimicrobial activity against Salmonella enterica subsp. enterica serovar Typhimurium ATCC 14028 assessed as growth inhibition rate at 6.8 mg/l after 72 hr by spectrophotometry; settings: ATCC 14028, 72 h, read-out: GI; in short: as §2
# [10] = test system: Salmonella typhimurium; assay: Antimicrobial activity against Salmonella enterica subsp. enterica serovar Typhimurium ATCC 14028 assessed as growth inhibition rate at 0.68 mg/l after 72 hr by spectrophotometry; settings: ATCC 14028, 72 h, read-out: GI; in short: as §2
# [11] = test system: Listeria monocytogenes; assay: Antimicrobial activity against Listeria monocytogenes ATCC 19111 assessed as growth inhibition rate at 3.4 mg/l after 72 hr by spectrophotometry; settings: ATCC 19111, 72 h, read-out: GI
# In short: (§3)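 L. monocytogenes was grown at 30 °C in tryptic soy broth, subcultured for 18 h, and exposed to pure volatile compounds (>95% purity). Growth was followed by Bioscreen C optical density every 24 h for 72 h against a 10% Tween 80 control.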
# [12] = test system: Escherichia coli; assay: Antimicrobial activity against Escherichia coli O157:H7 ATCC 43894 assessed as growth inhibition rate at 0.34 mg/l after 72 hr by spectrophotometry; settings: O157:H7 ATCC 43894, 72 h, read-out: GI
# [13] = test system: Escherichia coli; assay: Antimicrobial activity against Escherichia coli O157:H7 ATCC 43894 assessed as growth inhibition rate at 0.068 mg/l after 72 hr by spectrophotometry; settings: O157:H7 ATCC 43894, 72 h, read-out: GI
# [14] = test system: Escherichia coli; assay: Antimicrobial activity against Escherichia coli O157:H7 ATCC 43894 assessed as growth inhibition rate at 0.017 mg/l after 72 hr by spectrophotometry; settings: O157:H7 ATCC 43894, 72 h, read-out: GI
# [15] = test system: Escherichia coli; assay: Antimicrobial activity against Escherichia coli O157:H7 ATCC 43894 assessed as growth inhibition rate at 6.8 mg/l after 72 hr by spectrophotometry; settings: O157:H7 ATCC 43894, 72 h, read-out: GI
# [16] = test system: Escherichia coli; assay: Antimicrobial activity against Escherichia coli O157:H7 ATCC 43894 assessed as growth inhibition rate at 0.68 mg/l after 72 hr by spectrophotometry; settings: O157:H7 ATCC 43894, 72 h, read-out: GI
# [17] = test system: Staphylococcus aureus; assay: Antimicrobial activity against Staphylococcus aureus ATCC 25923 assessed as growth inhibition rate at 0.34 mg/l after 72 hr by spectrophotometry; settings: ATCC 25923, 72 h, read-out: GI
# [18] = test system: Staphylococcus aureus; assay: Antimicrobial activity against Staphylococcus aureus ATCC 25923 assessed as growth inhibition rate at 0.068 mg/l after 72 hr by spectrophotometry; settings: ATCC 25923, 72 h, read-out: GI
# [19] = test system: Staphylococcus aureus; assay: Antimicrobial activity against Staphylococcus aureus ATCC 25923 assessed as growth inhibition rate at 0.017 mg/l after 72 hr by spectrophotometry; settings: ATCC 25923, 72 h, read-out: GI
# [20] = test system: Staphylococcus aureus; assay: Antimicrobial activity against Staphylococcus aureus ATCC 25923 assessed as growth inhibition rate at 6.8 mg/l after 72 hr by spectrophotometry; settings: ATCC 25923, 72 h, read-out: GI
# In short: (§4)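 Staphylococcus aureus ATCC 25923 grown at 37 °C in tryptic soy broth, using an 18 h subculture of a 24 h culture. Individual leaf-volatile compounds (>95% purity) were tested. Bioscreen C optical density was recorded every 24 h for 72 h and compared with a 10% Tween 80 control.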
# [21] = test system: Staphylococcus aureus; assay: Antimicrobial activity against Staphylococcus aureus ATCC 25923 assessed as growth inhibition rate at 0.68 mg/l after 72 hr by spectrophotometry; settings: ATCC 25923, 72 h, read-out: GI; in short: as §4
# [22] = test system: Vibrio parahaemolyticus; assay: Antimicrobial activity against Vibrio parahaemolyticus ATCC 33844 assessed as growth inhibition rate at 3.4 mg/l after 72 hr by spectrophotometry; settings: ATCC 33844, 72 h, read-out: GI
# In short: (§5)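 Vibrio parahaemolyticus ATCC 33844 grown at 37 °C in tryptic soy broth with 3% (w/v) NaCl, using an 18 h subculture of a 24 h culture. Pure compounds (>95% purity) were tested. Bioscreen C optical density was read every 24 h for 72 h against a 10% Tween 80 control.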
# [23] = test system: Salmonella typhimurium; assay: Antimicrobial activity against Salmonella enterica subsp. enterica serovar Typhimurium ATCC 14028 assessed as growth inhibition rate at 3.4 mg/l after 72 hr by spectrophotometry; settings: ATCC 14028, 72 h, read-out: GI; in short: as §2
# [24] = test system: Escherichia coli; assay: Antimicrobial activity against Escherichia coli O157:H7 ATCC 43894 assessed as growth inhibition rate at 3.4 mg/l after 72 hr by spectrophotometry; settings: O157:H7 ATCC 43894, 72 h, read-out: GI
# [25] = test system: Staphylococcus aureus; assay: Antimicrobial activity against Staphylococcus aureus ATCC 25923 assessed as growth inhibition rate at 3.4 mg/l after 72 hr by spectrophotometry; settings: ATCC 25923, 72 h, read-out: GI; in short: as §4
# [26] = test system: Listeria monocytogenes; assay: Antimicrobial activity against Listeria monocytogenes ATCC 19111 assessed as growth inhibition rate at 6.8 mg/l after 72 hr by spectrophotometry; settings: ATCC 19111, 72 h, read-out: GI; in short: as §3
# [27] = test system: Listeria monocytogenes; assay: Antimicrobial activity against Listeria monocytogenes ATCC 19111 assessed as growth inhibition rate at 0.68 mg/l after 72 hr by spectrophotometry; settings: ATCC 19111, 72 h, read-out: GI; in short: as §3
# [28] = test system: Vibrio parahaemolyticus; assay: Antimicrobial activity against Vibrio parahaemolyticus ATCC 33844 assessed as growth inhibition rate at 6.8 mg/l after 72 hr by spectrophotometry; settings: ATCC 33844, 72 h, read-out: GI; in short: as §5
# [29] = test system: Vibrio parahaemolyticus; assay: Antimicrobial activity against Vibrio parahaemolyticus ATCC 33844 assessed as growth inhibition rate at 0.68 mg/l after 72 hr by spectrophotometry; settings: ATCC 33844, 72 h, read-out: GI; in short: as §5
# [30] = test system: Listeria monocytogenes; assay: Antimicrobial activity against Listeria monocytogenes ATCC 19111 assessed as growth inhibition rate at 0.34 mg/l after 72 hr by spectrophotometry; settings: ATCC 19111, 72 h, read-out: GI; in short: as §3
# [31] = test system: Listeria monocytogenes; assay: Antimicrobial activity against Listeria monocytogenes ATCC 19111 assessed as growth inhibition rate at 0.068 mg/l after 72 hr by spectrophotometry; settings: ATCC 19111, 72 h, read-out: GI; in short: as §3
# [32] = test system: Listeria monocytogenes; assay: Antimicrobial activity against Listeria monocytogenes ATCC 19111 assessed as growth inhibition rate at 0.017 mg/l after 72 hr by spectrophotometry; settings: ATCC 19111, 72 h, read-out: GI; in short: as §3
# [33] = test system: Vibrio parahaemolyticus; assay: Antimicrobial activity against Vibrio parahaemolyticus ATCC 33844 assessed as growth inhibition rate at 0.34 mg/l after 72 hr by spectrophotometry; settings: ATCC 33844, 72 h, read-out: GI
# [34] = test system: Vibrio parahaemolyticus; assay: Antimicrobial activity against Vibrio parahaemolyticus ATCC 33844 assessed as growth inhibition rate at 0.068 mg/l after 72 hr by spectrophotometry; settings: ATCC 33844, 72 h, read-out: GI
# [35] = test system: Vibrio parahaemolyticus; assay: Antimicrobial activity against Vibrio parahaemolyticus ATCC 33844 assessed as growth inhibition rate at 0.017 mg/l after 72 hr by spectrophotometry; settings: ATCC 33844, 72 h, read-out: GI
# [36] = test system: Bacillus cereus; assay: Antimicrobial activity against Bacillus cereus ATCC 11778 assessed as growth inhibition rate at 3.4 mg/l after 72 hr by spectrophotometry; settings: ATCC 11778, 72 h, read-out: GI; in short: as §1
smiles,measurement,setting,value
"CC/C=C/C=C/C=O [2,4-HEPTADIENAL]",inhibition of growth at 0.34 µg/mL,[1],1.8%
same,inhibition of growth at 0.068 µg/mL,[2],1.1%
same,inhibition of growth at 0.017 µg/mL,[3],0%
same,inhibition of growth at 6.8 µg/mL,[4],100%
same,inhibition of growth at 0.68 µg/mL,[5],11%
same,inhibition of growth at 0.34 µg/mL,[6],8.6%
same,inhibition of growth at 0.068 µg/mL,[7],8.8%
same,inhibition of growth at 0.017 µg/mL,[8],5.8%
same,inhibition of growth at 6.8 µg/mL,[9],88.6%
same,inhibition of growth at 0.68 µg/mL,[10],18.2%
same,inhibition of growth at 3.4 µg/mL,[11],34.5%
same,inhibition of growth at 0.34 µg/mL,[12],1.3%
same,inhibition of growth at 0.068 µg/mL,[13],0.5%
same,inhibition of growth at 0.017 µg/mL,[14],0.5%
same,inhibition of growth at 6.8 µg/mL,[15],27.5%
same,inhibition of growth at 0.68 µg/mL,[16],4.4%
same,inhibition of growth at 0.34 µg/mL,[17],2.8%
same,inhibition of growth at 0.068 µg/mL,[18],0%
same,inhibition of growth at 0.017 µg/mL,[19],0%
same,inhibition of growth at 6.8 µg/mL,[20],95.5%
same,inhibition of growth at 0.68 µg/mL,[21],4.9%
same,inhibition of growth at 3.4 µg/mL,[22],82.4%
same,inhibition of growth at 3.4 µg/mL,[23],57.8%
same,inhibition of growth at 3.4 µg/mL,[24],16.6%
same,inhibition of growth at 3.4 µg/mL,[25],80.9%
same,inhibition of growth at 6.8 µg/mL,[26],51.6%
same,inhibition of growth at 0.68 µg/mL,[27],5.9%
same,inhibition of growth at 6.8 µg/mL,[28],99%
same,inhibition of growth at 0.68 µg/mL,[29],11.4%
same,inhibition of growth at 0.34 µg/mL,[30],1.6%
same,inhibition of growth at 0.068 µg/mL,[31],0.8%
same,inhibition of growth at 0.017 µg/mL,[32],0.1%
same,inhibition of growth at 0.34 µg/mL,[33],6.1%
same,inhibition of growth at 0.068 µg/mL,[34],5.8%
same,inhibition of growth at 0.017 µg/mL,[35],5.6%
same,inhibition of growth at 3.4 µg/mL,[36],92.9%
